# Measurements from ChEMBL document CHEMBL1150419, “Structure-activity relationships of a peptide inhibitor of the human FcRn:human IgG interaction” (Bioorg Med Chem, 2008).
# What was measured:
# [1] = target: T1, IgG receptor FcRn large subunit p51 (Homo sapiens, UniProt P55899); assay: Inhibition of human IgG binding to soluble human FcRn by ELISA
# Summary of the method: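 Biotinylated soluble human FcRn immobilized on neutravidin plates, incubated with hIgG (3 nM, constant) and peptide at varying concentrations for 2 h at 37 °C. After washing, bound hIgG detected with peroxidase-conjugated hIgG-specific Fab fragments.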
# [2] = target: T1, IgG receptor FcRn large subunit p51; assay: Binding affinity to human FcRn at pH 6 by surface plasmon resonance assay
# Summary of the method: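 Soluble human FcRn coupled to the dextran surface of a CM5 chip; peptide dilutions flowed over the chip. The equilibrium response at each dilution was plotted against concentration and fitted to a steady-state affinity model to give Kd.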
# T1 sequence (P55899 whole entry, the tested form may be a part): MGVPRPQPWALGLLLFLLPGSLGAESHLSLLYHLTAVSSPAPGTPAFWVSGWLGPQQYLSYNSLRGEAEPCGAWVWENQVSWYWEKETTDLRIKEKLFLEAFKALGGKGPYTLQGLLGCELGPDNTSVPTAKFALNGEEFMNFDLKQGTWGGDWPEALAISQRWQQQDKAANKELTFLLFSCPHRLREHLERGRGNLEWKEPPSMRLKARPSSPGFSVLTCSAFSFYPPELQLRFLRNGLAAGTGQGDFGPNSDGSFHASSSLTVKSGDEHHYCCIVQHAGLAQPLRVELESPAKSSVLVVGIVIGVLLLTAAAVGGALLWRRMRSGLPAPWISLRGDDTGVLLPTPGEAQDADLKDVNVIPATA
Compound,IC50 [1],Kd [2]
CC(C)C[C@H](NC(=O)CNC(=O)CNC(=O)[C@H](Cc1ccc(C(C)(C)C)cc1)NC(=O)[C@H](Cc1cnc[nH]1)NC(=O)CNC(=O)[C@@H](NC(=O)[C@@H](NC(=O)[C@H](Cc1ccccc1)NC(=O)[C@H](CCCNC(=N)N)NC(=O)[C@@H](N)CCC(N)=O)C(C)(C)S)[C@@H](C)O)C(=O)N[C@@H](Cc1ccc(O)cc1)C(=O)N1CCC[C@H]1C(=O)N[C@@H](CS)C(=O)O,> 125 µM,230 µM
CC(C)C[C@H](NC(=O)CNC(=O)CNC(=O)[C@H](Cc1ccccc1)NC(=O)[C@H](Cc1cnc[nH]1)NC(=O)CNC(=O)[C@@H](NC(=O)[C@@H](NC(=O)[C@H](Cc1ccccc1)NC(=O)[C@H](CCCNC(=N)N)NC(=O)[C@@H](N)CCC(N)=O)C(C)(C)S)[C@@H](C)O)C(=O)N[C@@H](Cc1ccc(O)cc1[N+](=O)[O-])C(=O)N1CCC[C@H]1C(=O)N[C@@H](CS)C(=O)N[C@@H](CC(N)=O)C(=O)NCC(=O)N1CCC[C@H]1C(=O)O,> 125 µM,290 µM
CC(C)C[C@H](NC(=O)CNC(=O)CNC(=O)[C@H](Cc1ccccc1)NC(=O)[C@H](Cc1cnc[nH]1)NC(=O)CNC(=O)[C@@H](NC(=O)[C@@H](NC(=O)[C@H](Cc1ccccc1)NC(=O)[C@H](CCCN=C(N)N)NC(=O)[C@@H](N)CCC(N)=O)C(C)(C)S)[C@@H](C)O)C(=O)N[C@@H](Cc1ccc(N)cc1)C(=O)N1CCC[C@H]1C(=O)N[C@@H](CS)C(=O)N[C@@H](CC(N)=O)C(=O)NCC(=O)N1CCC[C@H]1C(=O)O,110 µM,34 µM
CC(C)C[C@H](NC(=O)CNC(=O)CNC(=O)[C@H](Cc1ccccc1)NC(=O)[C@H](Cc1cnc[nH]1)NC(=O)CNC(=O)[C@@H](NC(=O)[C@H](CCC(=O)O)NC(=O)[C@H](Cc1ccccc1)NC(=O)[C@H](CCCNC(=N)N)NC(=O)[C@@H](N)CCC(N)=O)[C@@H](C)O)C(=O)N[C@@H](Cc1ccc(O)cc1)C(=O)N1CCC[C@H]1C(=O)N[C@@H](CCCCN)C(=O)N[C@@H](CC(N)=O)C(=O)NCC(=O)N1CCC[C@H]1C(=O)O,100 µM,27 µM
CC(C)C[C@H](NC(=O)CNC(=O)CNC(=O)[C@H](Cc1ccccc1)NC(=O)[C@H](Cc1cnc[nH]1)NC(=O)CNC(=O)[C@@H](NC(=O)[C@H](CS)NC(=O)[C@H](Cc1ccccc1)NC(=O)[C@H](CCCNC(=N)N)NC(=O)[C@@H](N)CCC(N)=O)[C@@H](C)O)C(=O)N[C@@H](Cc1ccccc1)C(=O)N1CCC[C@H]1C(=O)N[C@@H](CS)C(=O)N[C@@H](CC(N)=O)C(=O)NCC(=O)N1CCC[C@H]1C(=O)O,> 125 µM,230 µM
CC(C)C[C@H](NC(=O)CNC(=O)CNC(=O)[C@H](Cc1ccccc1)NC(=O)[C@H](Cc1cnc[nH]1)NC(=O)CNC(=O)[C@@H](NC(=O)[C@@H](NC(=O)[C@H](Cc1ccccc1)NC(=O)[C@H](CCCNC(=N)N)NC(=O)[C@@H](N)CCC(N)=O)C(C)(C)S)[C@@H](C)O)C(=O)N[C@@H](Cc1c(F)c(F)c(F)c(F)c1F)C(=O)N1CCC[C@H]1C(=O)N[C@@H](CS)C(=O)N[C@@H](CC(N)=O)C(=O)NCC(=O)N1CCC[C@H]1C(=O)O,> 125 µM,72 µM
CC(C)C[C@@H](C(=O)N[C@@H](Cc1ccc(O)cc1)C(=O)N1CCC[C@H]1C(=O)N[C@@H](CS)C(=O)O)N(C)C(=O)CN(C)C(=O)CNC(=O)[C@H](Cc1ccccc1)NC(=O)[C@H](C)NC(=O)CNC(=O)[C@@H](NC(=O)[C@@H](NC(=O)[C@H](Cc1ccccc1)NC(=O)[C@@H](N)CCCNC(=N)N)C(C)(C)S)[C@@H](C)O,> 100 µM,9.9 µM

# Now from value to compound:
IC50 [1],Kd [2],Compound
16 µM,230 µM,CC(C)C[C@@H](C(=O)N[C@@H](Cc1ccc(O)cc1)C(=O)N1CCC[C@H]1C(=O)N[C@@H](CS)C(=O)O)N(C)C(=O)CN(C)C(=O)CNC(=O)[C@H](CCc1ccccc1)NC(=O)[C@H](Cc1cnc[nH]1)NC(=O)CNC(=O)[C@@H](NC(=O)[C@@H](NC(=O)[C@H](Cc1ccccc1)NC(=O)[C@H](CCCNC(=N)N)NC(=O)[C@@H](N)CCC(N)=O)C(C)(C)S)[C@@H](C)O
23 µM,2.3 µM,CC(C)C[C@H](NC(=O)CN1CCCC[C@@H](NC(=O)[C@H](Cc2ccccc2)NC(=O)[C@H](Cc2cnc[nH]2)NC(=O)CNC(=O)[C@@H](NC(=O)[C@@H](NC(=O)[C@H](Cc2ccccc2)NC(=O)[C@@H](N)CCCN=C(N)N)C(C)C)[C@@H](C)O)C1=O)C(=O)N[C@@H](Cc1ccc(O)cc1)C(=O)N1CCC[C@H]1C(=O)N[C@@H](C)C(=O)O
92 µM,34 µM,CC(C)C[C@H](NC(=O)CNC(=O)CNC(=O)[C@H](Cc1ccccc1)NC(=O)[C@H](Cc1cnc[nH]1)NC(=O)CNC(=O)[C@@H](NC(=O)[C@@H](NC(=O)[C@H](Cc1ccccc1)NC(=O)[C@H](CCCNC(=N)N)NC(=O)[C@@H](N)CCC(N)=O)C(C)(C)S)[C@@H](C)O)C(=O)N[C@@H](Cc1cccnc1)C(=O)N1CCC[C@H]1C(=O)N[C@@H](CS)C(=O)N[C@@H](CC(N)=O)C(=O)NCC(=O)N1CCC[C@H]1C(=O)O
90 µM,11 µM,CC(C)C[C@H](NC(=O)CNC(=O)CNC(=O)[C@H](Cc1ccc2ccccc2c1)NC(=O)[C@H](Cc1cnc[nH]1)NC(=O)CNC(=O)[C@@H](NC(=O)[C@@H](NC(=O)[C@H](Cc1ccccc1)NC(=O)[C@H](CCCN=C(N)N)NC(=O)[C@@H](N)CCC(N)=O)C(C)(C)S)[C@@H](C)O)C(=O)N[C@@H](Cc1ccc(O)cc1)C(=O)N1CCC[C@H]1C(=O)N[C@@H](CS)C(=O)N[C@@H](CC(N)=O)C(=O)NCC(=O)N1CCC[C@H]1C(=O)O
60 µM,19 µM,CC(C)C[C@H](NC(=O)CNC(=O)CNC(=O)[C@H](Cc1cccnc1)NC(=O)[C@H](Cc1cnc[nH]1)NC(=O)CNC(=O)[C@@H](NC(=O)[C@@H](NC(=O)[C@H](Cc1ccccc1)NC(=O)[C@H](CCCN=C(N)N)NC(=O)[C@@H](N)CCC(N)=O)C(C)(C)S)[C@@H](C)O)C(=O)N[C@@H](Cc1ccc(O)cc1)C(=O)N1CCC[C@H]1C(=O)N[C@@H](CS)C(=O)N[C@@H](CC(N)=O)C(=O)NCC(=O)N1CCC[C@H]1C(=O)O
32 µM,230 µM,CC(C)C[C@H](NC(=O)CNC(=O)CNC(=O)[C@@H](NC(=O)[C@H](Cc1cnc[nH]1)NC(=O)CNC(=O)[C@@H](NC(=O)[C@@H](NC(=O)[C@H](Cc1ccccc1)NC(=O)[C@H](CCCN=C(N)N)NC(=O)[C@@H](N)CCC(N)=O)C(C)(C)S)[C@@H](C)O)C(c1ccccc1)c1ccccc1)C(=O)N[C@@H](Cc1ccc(O)cc1)C(=O)N1CCC[C@H]1C(=O)N[C@@H](CS)C(=O)O
100 µM,18 µM,COc1ccc(C[C@H](NC(=O)[C@H](Cc2cnc[nH]2)NC(=O)CNC(=O)[C@@H](NC(=O)[C@@H](NC(=O)[C@H](Cc2ccccc2)NC(=O)[C@H](CCCN=C(N)N)NC(=O)[C@@H](N)CCC(N)=O)C(C)(C)S)[C@@H](C)O)C(=O)NCC(=O)NCC(=O)N[C@@H](CC(C)C)C(=O)N[C@@H](Cc2ccc(O)cc2)C(=O)N2CCC[C@H]2C(=O)N[C@@H](CS)C(=O)N[C@@H](CC(N)=O)C(=O)NCC(=O)N2CCC[C@H]2C(=O)O)cc1
1.6 µM,0.84 µM,CC(C)C[C@@H](C(=O)N[C@@H](Cc1ccc(O)cc1)C(=O)N1CCC[C@H]1C(=O)N[C@@H](CS)C(=O)O)N(C)C(=O)CN(C)C(=O)CNC(=O)[C@H](Cc1ccccc1)NC(=O)[C@H](Cc1cscn1)NC(=O)CNC(=O)[C@@H](NC(=O)[C@@H](NC(=O)[C@H](Cc1ccccc1)NC(=O)[C@@H](N)CCCN=C(N)N)C(C)(C)S)[C@@H](C)O
